Measurements taken from the array DNA melting data of Ke et al. (doi:10.1101/2024.01.08.574731).

Assays:
[1] = folding enthalpy; higher = less favourable; fluorescence melt of hairpins on a sequencing array, two-state fit; details: sodium 0.088 M
Outline: (§1)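 Folding enthalpy and melting temperature come from bootstrapped two-state fits to Cy3 fluorescence of library hairpins carrying annealed Cy3 and quencher oligos on a sequenced MiSeq flow cell. Imaging was done in 50 mM Na-HEPES pH 8.0, 25 mM NaCl, stepping by 2.5 °C up to 60 °C, and signals were normalised to pre-quench Cy3 and to control constructs. Results of four replicates were combined by inverse variance, and fitted temperatures were raised by 9.35 °C to match UV melts.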

[2] = melting temperature; fluorescence melt of hairpins on a sequencing array, two-state fit, raised by 9.35 °C to match UV melts; details: sodium 0.088 M
Outline: as §1

| Sequence | folding enthalpy [1] [kcal/mol] | Tm [2] [°C] |
| --- | --- | --- |
| GATCATACTATGATC ((((((...)))))) | -35.7 | 48.1 |
| GATCATACTCATGATC ((((((....)))))) | -34 | 46.7 |
| GATCATAGACATGATC ((((((....)))))) | -34.4 | 45.7 |
| GATCATAGCTATGATC ((((((....)))))) | -47.4 | 50.7 |
| GATCATAGGGATGATC ((((((....)))))) | -34.1 | 47.3 |
| GATCATATAAATGATC ((((((....)))))) | -29.9 | 43.7 |
| GATCATATGATGATC ((((((...)))))) | -31.3 | 48.1 |
| GATCATATGCATGATC ((((((....)))))) | -40.4 | 48.2 |
| GATCATATTATGATC ((((((...)))))) | -35.9 | 48.6 |
| GATCATATTGATGATC ((((((....)))))) | -31.9 | 47.3 |
| GATCATCAAAATGATC ((((((....)))))) | -33.3 | 45 |
| GATCATCAACATGATC ((((((....)))))) | -28.6 | 42.6 |
| GATCATCCAAATGATC ((((((....)))))) | -36.9 | 46.3 |
| GATCATCCGAATGATC ((((((....)))))) | -30.3 | 47.2 |
| GATCATCGAAATGATC ((((((....)))))) | -29 | 44.2 |
| GATCATCGCGATGATC ((((((....)))))) | -48.5 | 59.7 |
| GATCATCGGATGATC ((((((...)))))) | -36.9 | 45.9 |
| GATCATCGGGATGATC ((((((....)))))) | -44 | 53.5 |
| GATCATCGTAATGATC ((((((....)))))) | -39.5 | 48.5 |
| GATCATCGTATGATC ((((((...)))))) | -32.8 | 48.5 |
| GATCATCGTGATGATC ((((((....)))))) | -38.4 | 57.8 |
| GATCATCTAGATGATC ((((((....)))))) | -43.8 | 52.7 |
| GATCATCTGCATGATC ((((((....)))))) | -36 | 46.2 |
| GATCATGAAATGATC ((((((...)))))) | -40.9 | 58.9 |

| Sequence | folding enthalpy [1] [kcal/mol] | Tm [2] [°C] |
| --- | --- | --- |
| GATCATGACATGATC ((((((...)))))) | -40.3 | 49.7 |
| GATCATGACGATGATC ((((((....)))))) | -40.3 | 50.8 |
| GATCATGCCATGATC ((((((...)))))) | -40 | 50.9 |
| GATCATGGACATGATC ((((((....)))))) | -40.7 | 54.3 |
| GATCATGGATATGATC ((((((....)))))) | -37.9 | 54.1 |
| GATCATGGCAATGATC ((((((....)))))) | -41.9 | 56.7 |
| GATCATGGGATGATC ((((((...)))))) | -30.7 | 44.6 |
| GATCATGGTAATGATC ((((((....)))))) | -41.1 | 56.2 |
| GATCATGTAGATGATC ((((((....)))))) | -38.9 | 51 |
| GATCATGTCCATGATC ((((((....)))))) | -42.5 | 54.8 |
| GATCATGTGCATGATC ((((((....)))))) | -32.3 | 50.3 |
| GATCATGTGTATGATC ((((((....)))))) | -41.9 | 48.4 |
| GATCATGTTAATGATC ((((((....)))))) | -40.5 | 56.2 |
| GATCATGTTTATGATC ((((((....)))))) | -39.1 | 50 |
| GATCATTACAATGATC ((((((....)))))) | -37.9 | 49.7 |
| GATCATTAGATGATC ((((((...)))))) | -29.2 | 44.4 |
| GATCATTAGCATGATC ((((((....)))))) | -32.6 | 44.2 |
| GATCATTATGATGATC ((((((....)))))) | -43.7 | 48.6 |
| GATCATTCATATGATC ((((((....)))))) | -38.8 | 48 |
| GATCATTCCAATGATC ((((((....)))))) | -33.9 | 50.4 |
| GATCATTCCATGATC ((((((...)))))) | -39.4 | 51 |
| GATCATTGAATGATC ((((((...)))))) | -35.9 | 44.4 |
| GATCATTGATATGATC ((((((....)))))) | -28 | 45.5 |
| GATCATTGTGATGATC ((((((....)))))) | -43.4 | 51 |

| Sequence | folding enthalpy [1] [kcal/mol] | Tm [2] [°C] |
| --- | --- | --- |
| GATCATTGTTATGATC ((((((....)))))) | -37 | 47.3 |
| GATCATTTTATGATC ((((((...)))))) | -30.4 | 51.4 |
| GATCCAAATGTGGATC ((((((....)))))) | -33.8 | 48.5 |
| GATCCAACATGGATC ((((((...)))))) | -33.7 | 50.4 |
| GATCCAACCGTGGATC ((((((....)))))) | -30.3 | 49.8 |
| GATCCAACCTGGATC ((((((...)))))) | -31 | 50.4 |
| GATCCAACCTTGGATC ((((((....)))))) | -51.5 | 51.5 |
| GATCCAACGATGGATC ((((((....)))))) | -34 | 48.1 |
| GATCCAACTTGGATC ((((((...)))))) | -29 | 51.2 |
| GATCCAAGCCTGGATC ((((((....)))))) | -40 | 50.6 |
| GATCCAAGCTGGATC ((((((...)))))) | -28.8 | 50.5 |
| GATCCAAGCTTGGATC ((((((....)))))) | -54.6 | 54.8 |
| GATCCAAGGATGGATC ((((((....)))))) | -27.5 | 47.8 |
| GATCCAATAGTGGATC ((((((....)))))) | -30.8 | 46.6 |
| GATCCAATCGTGGATC ((((((....)))))) | -38.5 | 49 |
| GATCCAATTATGGATC ((((((....)))))) | -36.5 | 50.4 |
| GATCCAATTGTGGATC ((((((....)))))) | -32.7 | 49.6 |
| GATCCACCAATGGATC ((((((....)))))) | -36.4 | 48.5 |
| GATCCACCATGGATC ((((((...)))))) | -37.4 | 49.7 |
| GATCCACGCGTGGATC ((((((....)))))) | -49.9 | 64.4 |
| GATCCACGCTTGGATC ((((((....)))))) | -38.4 | 52.5 |
| GATCCACGGTTGGATC ((((((....)))))) | -37.7 | 48.9 |
| GATCCACGTATGGATC ((((((....)))))) | -31.8 | 51.6 |
| GATCCAGACTTGGATC ((((((....)))))) | -35 | 56.1 |

| Sequence | folding enthalpy [1] [kcal/mol] | Tm [2] [°C] |
| --- | --- | --- |
| GATCCAGCACTGGATC ((((((....)))))) | -37.6 | 56 |
| GATCCAGCATGGATC ((((((...)))))) | -45.4 | 61.1 |
| GATCCAGCCTGGATC ((((((...)))))) | -34 | 52.2 |
| GATCCAGCCTTGGATC ((((((....)))))) | -37.2 | 53.5 |
| GATCCAGCTTTGGATC ((((((....)))))) | -32.1 | 51.5 |
| GATCCAGGAAACTGGACC (.(((((....))))).) | -15.9 | 39.1 |
| GATCCAGGAAACTGGATC (((((((....))))))) | -38.1 | 60.9 |
| GATCCAGGAGTGGATC ((((((....)))))) | -36.7 | 52.5 |
| GATCCAGGATTGGATC ((((((....)))))) | -39.9 | 55.1 |
| GATCCAGGCTGGATC ((((((...)))))) | -46.7 | 53 |
| GATCCAGGGGTGGATC ((((((....)))))) | -28.1 | 50.4 |
| GATCCAGTAGTGGATC ((((((....)))))) | -32 | 54.2 |
| GATCCAGTATTGGATC ((((((....)))))) | -41.8 | 57.4 |
| GATCCAGTGGTGGATC ((((((....)))))) | -34.6 | 50.4 |
| GATCCATAAATGGATC ((((((....)))))) | -47.5 | 50.3 |
| GATCCATACCTGGATC ((((((....)))))) | -36.8 | 52.1 |
| GATCCATATATGGATC ((((((....)))))) | -44.1 | 55 |
| GATCCATATTTGGATC ((((((....)))))) | -36.9 | 53.6 |
| GATCCATCACTGGATC ((((((....)))))) | -35.6 | 50.2 |
| GATCCATCAGTGGATC ((((((....)))))) | -34.9 | 51.6 |
| GATCCATCGATGGATC ((((((....)))))) | -47.8 | 55.2 |
| GATCCATCTCTGGATC ((((((....)))))) | -39.6 | 50.4 |
| GATCCATGAATGGATC ((((((....)))))) | -45.1 | 53.3 |
| GATCCATGCATGGATC ((((((....)))))) | -42.5 | 58.8 |
